In the EternaBench riboswitch data:

Tested on: MS2 coat protein
Assay: apparent Kd, MS2 coat protein; higher = weaker binding; RNA-MaP array; FMN 200 µM where present
Summary of the method: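 Stalled E. coli RNA polymerase transcribed each design on Illumina sequencing-chip clusters. The clusters were titrated with SNAP-549-labelled MS2 coat protein, starting at 0.7 or 1.5 nM and doubling up to 3 µM, first without ligand and then with constant ligand, in 100 mM Tris-HCl pH 7.5, 80 mM KCl, 4 mM MgCl2, BSA, DTT, yeast tRNA and Tween-20. Green signal was normalised to red-channel RNA signal and to the control-cluster median Fmax. The apparent Kd is the median of filtered binding-curve fits made for each cluster.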

[1] = designed as: ON switch for flavin mononucleotide, no ligand
[2] = ligand present: flavin mononucleotide, designed as: ON switch for flavin mononucleotide
[3] = designed as: OFF switch for flavin mononucleotide, no ligand
[4] = ligand present: flavin mononucleotide, designed as: OFF switch for flavin mononucleotide

Sequence	apparent Kd [1]	apparent Kd [2]	apparent Kd [3]	apparent Kd [4]
AAAGCUCAGAUAGGAUAUAUAGGAUAACUUAAGACCUAACAUGAGGAUCACCCAUGUGAUUAUUCGUAGAAGGAUCAUUGAACC	195 nM	209 nM	–	–
AUAAAACAUGAGGAUCACCCAUGUAAGGAUAUGCGAAAAUAAAAUAAAAUAAAAUAAAGCAGAAGGUACAAAAA	–	–	51 nM	59.6 nM
GGAUCGAGUGUGAGGAUAUACCUAUGGAUACAUAGGUAGAAGGCACAUGAGGAUCACCCAUGUGUUCCCGGUCC	–	–	43.4 nM	368 nM
AUACAUGAGGAUCACCCAUGUUACUGGGUCUAAAUAGAACGUAGAAGGAUGUAUUUACACAUAACAUAGGAUAUACUAUAUAGU	–	–	153 nM	72.8 nM
CUAUUUUGUGCCUCAUUUACAUGAGGAUCACCCAUGUUAACUUAGGAUAUAUUUAUAUUGUUAGAGUAGAAGGAAGUACAAUUU	–	–	83.5 nM	55.9 nM
UUUUUUUACUAGGAUAUCGCCGCCGAAAGGCGGCGAGAAGGAGUAACAUGAGGAUCACCCAUGUGUCCUUUUUU	–	–	21.9 nM	74.2 nM
CUUAUUUGAGGAUAUACGUCACCGUCUUCAUGAGUUCAAAUACAUGAGGAUCACCCAUGUAGAAGGCAAUUACU	–	–	25.8 nM	39.4 nM
CGCUACUACCAGAAGGACAUGAGGAUCACCCAUGUAGGAUAUGGGUUACACGUUCCUGUGUUUUGUUACUACGCUACGUAUGCG	621 nM	29 nM	–	–
CCCAUCGCAUGAGGAUAUGGUCAGCUUUGCUGACCAGAAGGCAUGUCAUAAGACAUGAGGAUCACCCAUGUAGUUAAGAUGGGA	654 nM	48.3 nM	–	–
CGGUCGAUGUAAGGAUAUCGACUGGAAUACAGUCGAGAAGGUACAUGAGGAUCACCCAUGUAAACCUAUAAUAAAUAACGACCG	–	–	11.7 nM	14.4 nM
ACAUGAGGAUCACCCAUGUAUUACAUGGUUAAGUUUAUUAACAGAAGGCGAAAAUACCACUUUUUCGAGGAUAUGUUUUCUAUA	–	–	47.4 nM	61.6 nM
CUCACGUUAGUAGGAUAUCCGACAUGAGGAUCACCCAUGUCACUACGCCGAUAGGGAAGGUGUAAGGAGAAGGGCUGAUAAAUA	124 nM	92.9 nM	–	–
GCACUUCGGCAGAAGGGACUAAGGGUAUGGUAGUCAGGAUAUGCAGGGUGGGCGUUUCACAUGAGGAUCACCCAUGUAGGACCA	21.1 nM	7.78 nM	–	–
GAGAGGUCAGGAUAUACGGAGAGAGGGAGUUGGUGAGGGUAACAUGAGGAUCACCCAUGUAGAAGGGACUAAGG	–	–	27.6 nM	30.1 nM
AGUAGAUCAGGAUAUACAUAAAUGAUAAUUAUGUACCUUCUACAUGAGGAUCACCCAUGUAGAAGGGAUCUACA	–	–	13.1 nM	11.9 nM
ACUGUCGCGUGAGGAUAUGGUCUGCAGUGCUGACCAGAAGGCAUGUCGAUAGACAUGAGGAUCACCCAUGUGGUUAGGGCGGCA	933 nM	467 nM	–	–
GUUACAUGAGGAUCACCCAUGUAUGUGUGGGAGUAAGUGUCUUAGGAUAUCUAUCAUUGAAUUUAAGAGAAGGAAGAUUGUUGU	113 nM	126 nM	–	–
UAUGGGUGUGUGAGGAUAUACGAAGGCAGUGGCCAGUAGAAGGUACAUGAGGAUCACCCAUGUGUCCAAAAGUG	–	–	14.1 nM	18.4 nM
UUUUACUAGUAAGGAUAUACUAGCGAUUAGCUUGUAGAAGGUGCAGUCUUAUGUAUAACAUGUUAACAUGAGGAUCACCCAUGU	125 nM	37.6 nM	–	–
ACUAGAUGAGGAUAUACACAUUUUAGUGUUCCUCUAGAUUAACAUGAGGAUCACCCAUGUAGAAGGCAUCAAUU	–	–	56.5 nM	183 nM
UCGUUUUUUGAGGAUAUGCGACGUUCCUUCGUCGUAGAAGGCGAUACAUGAGGAUCACCCAUGUUUAUGGGCAU	–	–	108 nM	138 nM

Sequence	apparent Kd [1]	apparent Kd [2]	apparent Kd [3]	apparent Kd [4]
CGUUUAUUUAUUGGAUUAUAUUAUGAGGAUAUCAAUAUUUAUUACAUGAGGAUCACCCAUGUUAAUGAGAAGGCAUAAUUAACG	9.99 nM	6.68 nM	–	–
GGCUGGUGACAGCAUCCAUCAAAACAUGAGGAUCACCCAUGUAGAAGGCUGUACGGUUACCGUACAGAGGAUAUACAAUGAUGG	–	–	6.96 nM	9.46 nM
AGGAAGUGAGGAUAUGCAGUGGCUUGUAGACGCAAGCACUUGUAGAAGGCACAUGAGGAUCACCCAUGUUUAAA	–	–	30.8 nM	37.3 nM
GUGACGAAUGUAGGAUAUGCUGAGGAAUACUCAGCAGAAGGACAUGAGGAUCACCCAUGUAAUCCUAAUAAUAAAUAACGUCAC	–	–	13 nM	18.3 nM
GCGUAUAUAAGAUUUAUAAAACAGUCAGAAGGUGAUAAGACGACAUGAGGAUCACCCAUGUAAUUCAAGGAUAUGAUAAUGCGC	56.3 nM	15.4 nM	–	–
CGCUGUCACGCAGGAUAUGCAUUGGAUUACAAUGCAGAAGGGCGAUCACAUGAGGAUCACCCAUGUGUAGACAGUGAAUAAGAG	611 nM	49.6 nM	–	–
GGAUGACAAAGUCAUCCAUAACGAACAUGAGGAUCACCCAUGUAGGAUAUGCUAGUCAAAGACUAGCAGAAGGACAUGUGUCUU	–	–	36.4 nM	146 nM
AGUGUCAUCGAGAAGGCCUCAACAUGAGGAUCACCCAUGUUGCAAAAUGGGAGGAUAUCGCGCGAAAAGCUACGUUUCGUAGCA	28.9 nM	11.6 nM	–	–
UGUCGGAGCAGAGGAUAUAACAUGAGGAUCACCCAUGUAAUAAGAUCAAGCUGGAAACAGCAAUGUUAGAAGGCUGCUCCGACA	–	–	219 nM	1010 nM
UUCAUGUGAGGAUAUGCGGCACCAGGCAAGCCUAGUGCUGAGCAGAAGGCACAUGAGGAUCACCCAUGUGCUCC	–	–	29.3 nM	72.2 nM
CUUUUAUAAUAGAAGGUAGACUUUAUGAGGAUCACCCAUGUGUUGGUACUAAGGAUAUGUAGUAACAUGAGGAUCACCCAUGUU	25.9 nM	26.5 nM	–	–
CGCAACAUACAGAAGGAGUAAAUUAGAAGUGUACUAGGAUAUGUUUACAUGAGGAUCACCCAUGUCGAUUGGGUUUUAGUUGCG	–	–	489 nM	251 nM
AUAUUAAGUGUGAGGAUAUGCUGGUCCUUGGAUCAGCAGAAGGCACAUGAGGAUCACCCAUGUAAUAUAUUUAU	–	–	90.4 nM	349 nM
GAGAAGUCAGGAUAUGCAUGGCGGGACUUGCGUCGUGGCGUGCAGAAGGGACAUGAGGAUCACCCAUGUGGAGU	–	–	163 nM	235 nM
AAAAAGCGAGGAUAUACAUGAGGAUCACCCAUGUGAAAGUCGAAAAAAAAGACAAAAAGUAGAAGGCGCAAAAA	–	–	23.2 nM	26.7 nM
GGGCGACAUGAGGAUCACCCAUGUAACCUAAACGAAGGAUAUGGGCCUGAACGUCCAGGACCAGAAGGUCGGAAAU	23.6 nM	17.9 nM	–	–
GUAGCAUACCGAGGAUAUUCAUACAGGAAACUGACAUGAGGAUCACCCAUGUGGCGAAAGCCUUGGGAGAAGGCGGAAUGCUAC	637 nM	28.4 nM	–	–
GCAACGCCUGACAUGAGGAUCACCCAUGUUAGAUUGUUAUGUCAGGAUAUUGUCGCGAAACGUGAUGAGAAGGGAUAUGUUGCU	815 nM	53.9 nM	–	–
AUAUAUAUAUCAGGAUAUGGACAGGCCUGUUCGUAUUAAGACAGUAACAUGAGGAUCACCCAUGUCCAGAAGGGAUAUAUAUAU	–	–	83.9 nM	50 nM
GUCCUCUCUGAGGAUAUUAUCCGGUCCGAUUGAUAAGAAGGCAGUACAUGAGGAUCACCCAUGUGGGUUGUCUG	–	–	62.6 nM	170 nM
GGGCUGUCAGGAUAUGGGUUUGGGCCCGAAAGGGCCCGGGCCCAGAAGGGACAUGAGGAUCACCCAUGUGGCCC	–	–	32.1 nM	33.8 nM
